Measurements of several laboratories.
Compare with care: the assays were run in different laboratories.
Target: Serine/threonine-protein kinase PRP4 homolog (PRPF4B, Homo sapiens, UniProt Q13523)

Compound | read-out | action | technique | concentration | measurement | value
CN1CC(Oc2cnc(C#N)cc2-c2ccn3nc(NC(=O)C4CC4)cc3c2)C1 | enzyme activity | inhibitor |  | 1 µM | inhibition | 3%
CC(=O)c1c(NS(C)(=O)=O)c2cc(-c3ccc(Cl)cc3)c(-c3ccc(Cl)cc3Cl)nc2n(C)c1=O | cell-free assay |  | competition with immobilised ligand | 1 µM | remaining binding | 83%
Cc1ccc(C(=O)NCc2ccsc2)cc1C#Cc1cn(C(C)C)c2ncnc(N)c12 | enzyme activity | inhibitor |  | 1 µM | activity vs control | 114%
COc1ccc2c(O[C@@H]3C[C@H]4C(=O)N[C@]5(C(=O)O)CC5/C=C\CCCCC[C@H](NC(=O)OC5CCCC5)C(=O)N4C3)cc(-c3csc(NC(=O)C(C)C)n3)nc2c1C (some centres unmarked) | cell-free assay |  | competition with immobilised ligand | 1 µM | remaining binding | 93%
c1ccc(CNc2nc(N3CCOc4ccccc43)nc3c2CCCC3)cc1 | target engagement in cells | inhibitor | chemoproteomics | 20 mM | inhibition | -6.7%
Nc1ncnc2occ(-c3ccc(NC(=O)Nc4cc(C(F)(F)F)ccc4F)cc3)c12 | cell-free assay | inhibitor |  | 20 µM | remaining signal | 100%
CCCCNc1ncc2c(-c3ccc(F)cc3)nn(C[C@H]3CC[C@H](N)CC3)c2n1 | target engagement in cells | inhibitor | chemoproteomics | 20 mM | inhibition | -1.2%
Cc1ccc(C(=O)Nc2ccc(CN3CCN(C)CC3)c(C(F)(F)F)c2)cc1C#Cc1cnc2cccnn12 | enzyme activity | inhibitor |  | 23.5 nM | remaining activity | 91%
